VIM-2 inhibitor: inhibitors of Pseudomonas aeruginosa VIM-2 metallo-beta-lactamase; inhibition, % at 5.6 µM; purified VIM-2, nitrocefin hydrolysis, epi-absorbance fluorescence; hit rate 0.89% among 290,000;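 active means inhibition above the mean of all tested compounds plus 3 SD, cutoff set per screening run, cut at about 7.5% in these data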;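 further: red hydrolysis product quenches plate fluorescence so inhibitors raise well fluorescence; 0% = enzyme with DMSO and 100% = DMSO without enzyme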
ARFGAP1 inhibitor: inhibitors of rat ARFGAP1; Q62848; Arfgap1-stimulated ARF1 GTP hydrolysis, GDP FP detection; inhibition, % at 16.5 µM; hit rate 0.26% among 360,000; AID 651572;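 active means inhibition above a per-plate limit, mean inhibition of low control wells plus 3 SD, cut at about 25% in these data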;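 further: 0% = DMSO wells with enzyme and 100% = wells lacking Arfgap1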
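Material: truncated rat Arfgap1 GAP domain; Incubation: compound-enzyme preincubation 20 min, reaction 120 min, detection 60 min, 25 °C; Read-out: percent inhibition of Arfgap1-stimulated GTP hydrolysis; Technique: FP, GDP Alexa 633 tracer displaced from anti-GDP antibody, 620/688 nm; Controls: No-Arfgap1 wells (100%) versus DMSO full-reaction wells (0%); Replication: single well per compound.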
PHOSPHO1 block: inhibitors of human PHOSPHO1 phosphatase | recombinant PHOSPHO1, absorbance phosphatase assay | inhibition, % at 13.3 µM | AID 1565 | Q8TCT1 | hit rate 1.1% among 290,000; in the data active means inhibition above about 60%
Calb FLC: affects C. albicans growth with fluconazole. C. albicans CaCi-2 + fluconazole, Alamar Blue growth, 48 h. growth inhibition, % (concentration not given with the values). hit rate 0.57% among 300,000;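 active means growth inhibition above about 58% in most replicates, limit read from the data, passing the limit was not always enough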;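 further: all wells also contain fluconazole at 8 µg/ml as a sub-toxic cotreatment; 0% = median of DMSO wells and 100% = median of geldanamycin control wells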
ASAP1 inh: blocks human ASAP1-stimulated Arf1 GTP hydrolysis. GDP FP detection. inhibition, % at 16.5 µM. hit rate 0.19% among 360,000; in the data active means inhibition above about 25%;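 further: 0% = vehicle with enzyme and substrate and 100% = no enzyme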
IMP-1 inh: inhibitors of Pseudomonas aeruginosa IMP-1 metallo-beta-lactamase; hit rate 0.45% among 290,000; inhibition, % at 5.6 µM; purified IMP-1, nitrocefin hydrolysis, epi-absorbance fluorescence; AID 1556;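 active means inhibition above the mean plus 3 SD of all compounds in the same screening run, cut at about 4.5% in these data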;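 further: 0% = IMP-1 with DMSO and 100% = DMSO wells lacking enzyme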
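System: Purified recombinant IMP-1 metallo-beta-lactamase enzyme | Measured by: Fluorescence quenching readout, ex 480/em 530 nm | Replication: Singlicate | Incubation: 15 min preincubation plus 25 min reaction at 25 °C | Evaluation: Percent inhibition from optical density relative to buffer-blank wells | Benchmarks: DMSO with and without IMP-1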
ARFGAP1 inh conf: confirmation of rat ARFGAP1 inhibitors | shares compounds with ARFGAP1 inhibitor | ARFGAP1-stimulated ARF1 GTP hydrolysis, GDP tracer FP | inhibition, % at 16.5 µM | hit rate 30% among 890 | AID 651608;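 active means average inhibition over triplicates above the hit cutoff set in the earlier primary screen, cut at about 25% in these data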;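 further: 0% = Arfgap1 plus ARF1-GTP with DMSO and 100% = wells lacking Arfgap1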
Target sequence (Q62848 whole entry, looked up): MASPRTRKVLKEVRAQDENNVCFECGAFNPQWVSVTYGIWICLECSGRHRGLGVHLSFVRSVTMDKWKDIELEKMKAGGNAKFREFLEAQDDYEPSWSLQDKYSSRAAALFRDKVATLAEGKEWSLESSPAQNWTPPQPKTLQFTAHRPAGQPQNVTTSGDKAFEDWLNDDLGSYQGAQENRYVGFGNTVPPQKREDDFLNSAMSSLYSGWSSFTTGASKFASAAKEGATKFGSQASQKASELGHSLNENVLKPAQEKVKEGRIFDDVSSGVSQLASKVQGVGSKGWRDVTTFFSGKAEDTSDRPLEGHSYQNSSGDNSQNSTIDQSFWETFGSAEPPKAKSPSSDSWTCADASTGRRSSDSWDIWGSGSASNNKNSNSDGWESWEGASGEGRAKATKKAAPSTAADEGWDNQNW
Active calls of the source: *; x = no result given. Shown are actives, neighbours in structure and some others; about 2.6% of the full set was active somewhere.

SMILES	VIM-2 inhibitor	ARFGAP1 inhibitor	PHOSPHO1 block	Calb FLC	ASAP1 inh	IMP-1 inh	ARFGAP1 inh conf
C=CCn1c(SCC(=O)Nc2ccc(OC)cc2)nc2c([nH]c3ccccc32)c1=O	-1.0	10.0	19.2	x	2.5	0.1	x
COc1ccc(NC2=C(NCCO)C(=O)c3ccccc3C2=O)cc1	2.7	28.4*	7.2	9.3	-2.1	-0.8	-2.9
Cc1ccc(N2C(=O)CC(Sc3nc(C)cc(C)n3)C2=O)cc1 (configuration not stated)	-2.0	24.9*	24.1	8.4	-12.5	-3.1	1.0
CCOc1ccccc1C(=O)N(CN1CCCC1=O)c1cccc(Cl)c1	-2.8	38.1*	18.2	7.8	13.3	-1.0	7.0
Cc1ccccc1N1C(S)=C(C#N)C(=O)NC1c1ccco1 (configuration not stated)	0.9	0.5	7.6	13.5	7.9	1.2	x
CCOC(=O)N1CCN(C(=O)CSc2nc(=O)n3cc(C)ccc3n2)CC1	x	40.4*	x	-1.5	19.6	x	38.3*
O=C(N/N=C/c1ccccc1)c1[nH]ncc1Br	-1.5	27.8*	20.1	3.1	4.3	-1.2	3.5
CCOc1cc2nc(-c3ccc(OC)c(OC)c3)nc(N3CCOCC3)c2cc1OC	-1.6	26.2*	4.6	1.9	1.5	-2.8	14.2
CC(C)c1ccc(NC(=O)Nc2nc(C(N)COCc3ccccc3)cs2)cc1 (configuration not stated)	x	5.1	x	x	19.9	x	x
COc1cc(O)c(CC=C(C)C)c(O)c1C(=O)CCc1ccc(O)cc1	x	28.6*	-18.7	20.3	15.9	x	28.6*
Cc1ccc(OCC(=O)Oc2cccc(C)c2)cc1	x	25.9*	x	-8.5	7.7	x	-5.3
O=C(CCNC(=O)N1CC(=O)Nc2ccccc21)NCc1cccc(C(F)(F)F)c1	x	10.2	x	x	11.5	x	x
O=Nc1c(-c2cccc([N+](=O)[O-])c2)nc2ncccn12	2.0	26.4*	1.5	94.2*	-12.8	-0.5	-10.2
CC(=O)N(c1ccc2oc(=O)sc2c1)S(=O)(=O)c1cccs1	-1.1	0.4	-38.6	55.7	5.9	-4.5	x
COCc1[nH]nc2c1C(c1ccccc1)N(Cc1ccccc1)C2=O (configuration not stated)	x	11.3	x	x	0.6	x	x
Cc1cccc(OCC(=O)OC2CCN(C)CC2)c1	-0.6	26.4*	23.0	-5.1	-4.0	-1.0	-0.1
O=C(O)C1=C[C@@H](O)[C@@H](O)[C@H](O)C1	x	35.9*	x	x	2.4	x	-2.0
O=C(c1cc2ccccc2o1)N1CCN(Cc2nc3ccccc3s2)CC1	x	25.7*	x	x	10.6	x	-1.7
CC(C)(C)c1cc[n+](-c2nc([O-])sc2C=O)cc1	-4.8	27.2*	-5.0	14.0	-2.5	-2.2	0.1
CCNc1nc(NCc2ccccc2)nc(SCC(=O)Nc2ccccc2)n1	1.3	26.5*	-6.2	3.4	4.8	-2.6	7.8
O=C(O)CC1(C(=O)O)CC2C=CC1C2 (configuration not stated)	x	25.3*	x	x	7.9	x	0.6
CCOC(=O)Cc1nnc(NC(=O)C(CC)Sc2nncn2C)s1 (configuration not stated)	-2.0	-6.8	2.0	-10.0	2.6	-2.0	x
CN1/C(=C/C2CC(=O)NC2=O)C(C)(C)c2ccccc21 (configuration not stated)	-3.6	30.6*	25.7	x	-0.4	-2.0	-4.5
Cc1ccc(-c2csc(C3=C(O)CN(NC(=O)c4ccc([N+](=O)[O-])cc4)C3=N)n2)cc1	-2.0	27.6*	42.1	5.0	13.6	-2.1	30.6*
CCOC(=O)N1CCC(N2C(=O)c3ccc(C(=O)NCCC(C)C)cc3C2=O)CC1	0.0	3.1	10.9	0.9	-7.4	4.4	x
CCc1nc2c(OCc3cc(Cl)cc(Cl)c3)cccn2c1N(C)C(=O)c1cccc(OC)c1	x	1.8	x	x	-5.0	x	x
C(=N\n1cnc2ccccc21)/c1cccnc1	-2.1	24.9*	9.2	27.5	-6.5	-2.1	7.7

High-throughput results as filed in PubChem.
